The test system of experiment [1] is NCI-H460. The experiment is described as follows: Cytotoxicity against human H460 cells. It counts as functional, cell-based. To be noted: for pIC50: Homo sapiens, NCI-H460, read-out: IC50; for IC50: nci-h460.
Experiment [2] can be described thus: Cytotoxicity against mouse Neuro2a cells. It counts as functional, cell-based, N2a. To be noted: for IC50: n2a.
Experiment [3] is described as follows: Inhibition of calcium channel in mouse neocortical neurons assessed as inhibition of intracellular calcium oscilations. It counts as cell-based. To be noted: for pIC50: Mus musculus, read-out: IC50. In a few lines: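 Primary neocortical neurons from embryonic day 16 Swiss-Webster mice, used at 12–13 DIV. Loaded 1 h with 4 μM fluo-3 plus 0.04% pluronic F-127 in Locke's buffer (pH 7.4), washed four times. Excitation 485 nm, emission 535 nm, read every 1.5 s; 60 s baseline, then compound added as a 4× solution. IC50 given with 95% CI.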
For orientation: Calcium assays in cells follow changes in intracellular calcium, usually with a dye or a luminescent sensor.

The nature of experiment [4]: Activation of voltage-gated sodium channel in mouse neocortical neuron assessed as intracellular sodium influx. Particulars: for pEC50: Mus musculus, read-out: EC50; call rule not given here.
Experiment [5] in a line: Activation of voltage-gated sodium channel in mouse Neuro-2a cells assessed as intracellular sodium influx. Particulars: N2a.

pEC50, pIC50: −log10 of the molar value.

Regarding `CCC[C@@H](C)[C@H](O)[C@H](C)[C@H]1OC(=O)[C@H]([C@@H](C)O)NC(=O)[C@H](C(C)C)OC(=O)[C@H](C)[C@H](O)[C@H]([C@@H](C)CC)NC(=O)[C@@]2(C)CSC(=N2)[C@@]2(C)CSC(=N2)c2csc(n2)C[C@H](OC)[C@@H]1C` [HOIAMIDE A], the pIC50 in experiment [1] was 4.95; in experiment [2] (Mus musculus, N2a, read-out: IC50) it was 5.68; in experiment [3], 7.34. Further, the pEC50 in experiment [4] is 5.77.
In the case of `CCC[C@@H](C)[C@H](OC(C)=O)[C@H](C)[C@H]1OC(=O)[C@H]([C@@H](C)OC(C)=O)NC(=O)[C@H](C(C)C)OC(=O)[C@H](C)[C@H](OC(C)=O)[C@H]([C@@H](C)CC)NC(=O)[C@@]2(C)CSC(=N2)[C@@]2(C)CSC(=N2)c2csc(n2)C[C@H](OC)[C@@H]1C`, the IC50 result in experiment [1], in experiment [2] and in experiment [3] was “Not Active” each time. In addition, in experiment [4], the EC50 result is recorded as “Not Active”.
For the compound `CCC[C@@H](C)[C@H](OC(=O)c1ccc(Br)cc1)[C@H](C)[C@H]1OC(=O)[C@H]([C@@H](C)O)NC(=O)[C@H](C(C)C)OC(=O)[C@H](C)[C@H](O)[C@H]([C@@H](C)CC)NC(=O)[C@@]2(C)CSC(=N2)[C@@]2(C)CSC(=N2)c2csc(n2)C[C@H](OC)[C@@H]1C`, in experiment [1], the IC50 entry is recorded as “Not Active”. The pIC50 in experiment [5] was 5.47; in experiment [3] it was 7.06. Further, the pEC50 in experiment [4] is 5.03.
In the case of `CCC[C@@H](C)[C@H](O)[C@H](C)[C@H]1OC(=O)[C@H]([C@@H](C)O)NC(=O)[C@H]([C@@H](C)CC)OC(=O)[C@H](C)[C@H](O)[C@H]([C@@H](C)CC)NC(=O)[C@@]2(C)CSC(=N2)[C@@]2(C)CSC(=N2)c2csc(n2)C[C@H](OC)[C@@H]1C` [HOIAMIDE B], the pIC50 was 5.08 in experiment [1] and 7.10 in experiment [3]. The IC50 entry in experiment [2] was “Not Active”. Besides, the negative-log EC50 (pEC50) in experiment [4] is 5.41.
On to `CCC[C@@H](C)[C@H](O)[C@H](C)[C@@H](O)[C@@H](C)[C@H](Cc1nc(C2=N[C@@](C)(C3=N[C@@](C)(C(=O)N[C@H]([C@@H](O)[C@@H](C)C(=O)OCC)[C@@H](C)CC)CS3)CS2)cs1)OC` [HOIAMIDE C], for which the IC50 result in experiment [1], in experiment [2] and in experiment [3] was “Not Active” throughout. For the same compound, in experiment [4], the EC50 result is on record as “Not Active”.

For orientation: pIC50 means the negative decadic logarithm of the IC50, by convention in mol/L. For orientation: pEC50 means the EC50 on a negative log10 scale, so that one unit is a factor of ten.

The values are drawn from ChEMBL document CHEMBL1212930, “The hoiamides, structurally intriguing neurotoxic lipopeptides from Papua New Guinea marine cyanobacteria” (J Nat Prod, 2010).
